ChEMBL document CHEMBL4411279, “Synthesis of new chalcone-based homoserine lactones and their antiproliferative activity evaluation” (Eur J Med Chem, 2019)
Activity calls are given as the source filed them. The rule behind the calls is not given here.

Assays:
MGC-803 = assay: Antiproliferative activity against human MGC803 cells after 72 hrs by MTT assay; type: functional, cell-based; details: MGC-803, 72 h
Procedure, shortened: (§1)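 Cells seeded 3,000/well, after 24 h medium replaced with compound at 64, 32, 16, 8, 4, 2, 1, 0.5 µM; 72 h exposure, MTT read-out at 570 nm; IC50 given as mean ± SD.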

DU-145 [1] = assay: Induction of apoptosis in human DU145 cells assessed as late apoptotic cells at 10 uM after 24 hrs by Annexin V-FITC/propidium iodide staining-based high content screening assay (reference value: 0.2%); type: functional
Procedure, shortened: (§2)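 DU145 seeded 3×10^5/well, grown 24 h, treated 24 h with compound alone or plus TRAIL; harvested, stained with Annexin V-FITC/PI per kit protocol, quantified by high content screening; mean ± SD of three experiments.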

MCF7 = assay: Antiproliferative activity against human MCF7 cells after 72 hrs by MTT assay; type: functional, cell-based; details: MCF7, 72 h; procedure, shortened: as §1
DU-145 [2] = assay: Growth inhibition of human DU145 cells at 5 uM after 72 hrs in presence of TRAIL by MTT assay relative to control; type: functional; details: DU-145, 72 h, read-out: GI
Procedure, shortened: (§3)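 DU145 growth inhibition measured by MTT; time course at 24, 48 and 72 h; combination arm used recombinant TRAIL at 100 ng/mL together with compound (2.5 or 5.0 µM); mean ± SD, experiment repeated three times, Student's t test.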

DU-145 [3] = assay: Antiproliferative activity against human DU145 cells after 72 hrs by MTT assay; type: functional, cell-based; details: DU-145, 72 h; procedure, shortened: as §1
DU-145 [4] = assay: Induction of apoptosis in human DU145 cells assessed as early apoptotic cells at 10 uM after 24 hrs in presence of TRAIL by Annexin V-FITC/propidium iodide staining-based high content screening assay (reference value: 0.3%); type: functional; procedure, shortened: as §2
DU-145 [5] = assay: Induction of apoptosis in human DU145 cells assessed as formation of apoptotic bodies at 10 uM after 24 hrs in presence of TRAIL by Hoechst 33258 staining-based fluorescence microscopic analysis; type: functional, cell-based
Procedure, shortened: (§4)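 DU145 seeded 1×10^5/well, adhered overnight, treated 24 h with compound alone or combined with TRAIL; stained with Hoechst 33258 for 30 min in the dark; nuclear morphology examined by fluorescence microscopy.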

DU-145 [6] = assay: Induction of apoptosis in human DU145 cells assessed as cell rounding at 10 uM after 24 hrs in presence of TRAIL by Hoechst 33258 staining-based fluorescence microscopic analysis; type: functional; procedure, shortened: as §4
PC-3 = assay: Antiproliferative activity against human PC3 cells after 72 hrs by MTT assay; type: functional, cell-based; details: PC-3, 72 h; procedure, shortened: as §1
DU-145 [7] = assay: Inhibition of colony formation in human DU145 cells after 21 days by crystal violet staining-based assay; type: functional, cell-based
Procedure, shortened: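 DU145 seeded 4000/well, grown 4 days, then medium with compound at various concentrations for 21 days; PBS washed, fixed in 4% paraformaldehyde, stained with 0.1% crystal violet; colonies (>10 cells) counted; inhibition = (1 − treated/control colonies) × 100%.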

DU-145 [8] = assay: Induction of apoptosis in human DU145 cells assessed as early apoptotic cells at 10 uM after 24 hrs by Annexin V-FITC/propidium iodide staining-based high content screening assay (reference value: 0.3%); type: functional; procedure, shortened: as §2
DU-145 [9] = assay: Growth inhibition of human DU145 cells at 5 uM after 24 to 48 hrs by MTT assay; type: functional, cell-based; procedure, shortened: as §3
DU-145 [10] = assay: Induction of apoptosis in human DU145 cells assessed as formation of apoptotic bodies at 10 uM after 24 hrs by Hoechst 33258 staining-based fluorescence microscopic analysis; type: functional, cell-based; procedure, shortened: as §4
DU-145 [11] = assay: Induction of apoptosis in human DU145 cells assessed as viable cells at 10 uM after 24 hrs in presence of TRAIL by Annexin V-FITC/propidium iodide staining-based high content screening assay (reference value: 97.9%); type: functional; details: DU-145, 24 h, read-out: Activity; procedure, shortened: as §2
DU-145 [12] = assay: Induction of apoptosis in human DU145 cells assessed as increase in caspase-3/7 activity at 10 uM after 24 hrs in presence of TRAIL by Caspase-Glo 3/7 assay relative to control; type: functional
Procedure, shortened: (§5)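 DU145 treated 24 h with compound alone or with TRAIL (100 ng/mL); caspase-3/7 activity measured by Caspase-Glo 3/7 luminescent protocol relative to untreated control; three independent experiments, mean ± SD, Student's t test.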

DU-145 [13] = assay: Induction of apoptosis in human DU145 cells assessed as necrotic cells at 10 uM after 24 hrs by Annexin V-FITC/propidium iodide staining-based high content screening assay (reference value: 1.6%); type: functional; procedure, shortened: as §2
DU-145 [14] = assay: Induction of apoptosis in human DU145 cells assessed as chromatin shrinkage at 10 uM after 24 hrs by Hoechst 33258 staining-based fluorescence microscopic analysis; type: functional, cell-based; procedure, shortened: as §4
DU-145 [15] = assay: Induction of apoptosis in human DU145 cells assessed as viable cells at 10 uM after 24 hrs by Annexin V-FITC/propidium iodide staining-based high content screening assay (reference value: 97.9%); type: functional; details: DU-145, 24 h, read-out: Activity; procedure, shortened: as §2
DU-145 [16] = assay: Induction of apoptosis in human DU145 cells assessed as late apoptotic cells at 10 uM after 24 hrs in presence of TRAIL by Annexin V-FITC/propidium iodide staining-based high content screening assay (reference value: 0.2%); type: functional; procedure, shortened: as §2
DU-145 [17] = assay: Induction of apoptosis in human DU145 cells assessed as increase in caspase-3/7 activity at 10 to 50 uM after 24 hrs by Caspase-Glo 3/7 assay; type: functional, cell-based; procedure, shortened: as §5
DU-145 [18] = assay: Induction of apoptosis in human DU145 cells assessed as cell rounding at 10 uM after 24 hrs by Hoechst 33258 staining-based fluorescence microscopic analysis; type: functional; procedure, shortened: as §4
DU-145 [19] = assay: Induction of apoptosis in human DU145 cells assessed as chromatin shrinkage at 10 uM after 24 hrs in presence of TRAIL by Hoechst 33258 staining-based fluorescence microscopic analysis; type: functional, cell-based; procedure, shortened: as §4
DU-145 [20] = assay: Induction of apoptosis in human DU145 cells assessed as necrotic cells at 10 uM after 24 hrs in presence of TRAIL by Annexin V-FITC/propidium iodide staining-based high content screening assay (reference value: 1.6%); type: functional; procedure, shortened: as §2
DU-145 [21] = assay: Growth inhibition of human DU145 cells at 5 uM by MTT assay; type: functional, cell-based; details: TDE = time-dependent effect; procedure, shortened: as §3

IC50 (MGC-803)	IC50 (MCF7)	IC50 (DU-145 [3])	IC50 (PC-3)	Compound	other results
29.5 µM	26.2 µM	19.3 µM	22.5 µM	CCCCCCCCCC(=O)CC(=O)N[C@H]1CCOC1=O	Activity (DU-145 [1]): 1.1%; inhibition of growth at 5 µM (DU-145 [2]): 20%; Activity (DU-145 [4]): 12.2%; Activity (DU-145 [5]): Active; Activity (DU-145 [6]): Active; inhibition (DU-145 [7]): Dose-dependent effect; Activity (DU-145 [8]): 9.2%; Activity (DU-145 [9]): Active; Activity (DU-145 [10]): Active; viability at 10 µM (DU-145 [11]): 77.9%; fold change (FC) (DU-145 [12]): 2; Activity (DU-145 [13]): 0.5%; Activity (DU-145 [14]): Active; viability at 10 µM (DU-145 [15]): 89.2%; Activity (DU-145 [16]): 9.7%; Activity (DU-145 [17]): Active; Activity (DU-145 [18]): Active; Activity (DU-145 [19]): Active; Activity (DU-145 [20]): 0.2%; growth inhibition (GI) (DU-145 [21]): Tde
> 64 µM	> 64 µM	> 64 µM	> 64 µM	O=C(CNc1ccc(Cl)cc1Cl)N[C@H]1CCOC1=O	–
> 64 µM	> 64 µM	> 64 µM	> 64 µM	O=C(CNc1ccccc1)N[C@H]1CCOC1=O	–
27.9 µM	> 64 µM	> 64 µM	> 64 µM	C=CCc1ccc(OCCSC(=S)N[C@H]2CCOC2=O)c(OC)c1	–
> 64 µM	> 64 µM	48.3 µM	56.8 µM	O=C(COc1ccc(C(=O)/C=C/c2ccccc2)cc1)N[C@H]1CCOC1=O	–
> 64 µM	> 64 µM	41.8 µM	56.2 µM	O=C(COc1ccc(C(=O)/C=C/c2cccc([N+](=O)[O-])c2)cc1)N[C@H]1CCOC1=O	–
51 µM	> 64 µM	51.7 µM	> 64 µM	O=C(COc1ccc(C(=O)/C=C/c2ccc(Br)cc2)cc1)N[C@H]1CCOC1=O	–
32.3 µM	39.5 µM	> 64 µM	> 64 µM	O=C1OCC[C@@H]1NC(=S)SCCOc1ccccc1Cc1ccccc1	–
51.1 µM	50.5 µM	> 64 µM	> 64 µM	O=C1OCC[C@@H]1NC(=S)SCCOc1ccc(Cl)cc1	–
> 64 µM	> 64 µM	> 64 µM	> 64 µM	CCCCCCCCCCSC(=S)N[C@H]1CCOC1=O	–
17.2 µM	16.4 µM	6.57 µM	10.6 µM	CC(C)(C)c1ccc(/C=C/C(=O)c2ccc(OCC(=O)N[C@H]3CCOC3=O)cc2)cc1	–
43.4 µM	> 64 µM	> 64 µM	> 64 µM	Cc1ccc(C(C)C)c(OCCSC(=S)N[C@H]2CCOC2=O)c1	–
29.1 µM	20.9 µM	3.7 µM	4.99 µM	O=C(COc1ccc(C(=O)/C=C/c2cccc(Cl)c2)cc1)N[C@H]1CCOC1=O	–
> 64 µM	> 64 µM	> 64 µM	> 64 µM	O=C1OCC[C@@H]1NC(=S)SCCOc1cccc2ccccc12	–
26.5 µM	34.4 µM	8.61 µM	8.04 µM	O=C(COc1ccc(C(=O)/C=C/c2ccc(Cl)cc2Cl)cc1)N[C@H]1CCOC1=O	–
53.8 µM	> 64 µM	63.8 µM	> 64 µM	O=C1OCC[C@@H]1NC(=S)SCCOc1ccccc1	–
16.8 µM	23.4 µM	13.1 µM	4.66 µM	CC(C)c1ccc(/C=C/C(=O)c2ccc(OCC(=O)N[C@H]3CCOC3=O)cc2)cc1	–
11.9 µM	28.3 µM	9.8 µM	7.89 µM	O=C(COc1ccc(C(=O)/C=C/c2cccc(Br)c2)cc1)N[C@H]1CCOC1=O	–

IC50 (MGC-803)	IC50 (MCF7)	IC50 (DU-145 [3])	IC50 (PC-3)	Compound	other results
> 64 µM	> 64 µM	> 64 µM	> 64 µM	O=C(CNc1ccc(Cl)cc1)N[C@H]1CCOC1=O	–
> 64 µM	> 64 µM	> 64 µM	> 64 µM	Cc1cc(Cl)ccc1NCC(=O)N[C@H]1CCOC1=O	–
39.4 µM	> 64 µM	10.1 µM	7.24 µM	COc1ccccc1/C=C/C(=O)c1ccc(OCC(=O)N[C@H]2CCOC2=O)cc1	–
12.2 µM	15.2 µM	3.54 µM	3.26 µM	O=C(COc1ccc(C(=O)/C=C/c2ccccc2Br)cc1)N[C@H]1CCOC1=O	–
> 64 µM	> 64 µM	> 64 µM	> 64 µM	O=C(CNc1ccccc1Cl)N[C@H]1CCOC1=O	–
> 64 µM	> 64 µM	> 64 µM	> 64 µM	O=C(CNc1cccc(Cl)c1)N[C@H]1CCOC1=O	–
> 64 µM	> 64 µM	> 64 µM	> 64 µM	O=C(CNc1ccc(Br)cc1)N[C@H]1CCOC1=O	–
> 64 µM	> 64 µM	> 64 µM	> 64 µM	O=C(CNc1ccc(F)cc1)N[C@H]1CCOC1=O	–
> 64 µM	> 64 µM	17.2 µM	23.2 µM	O=C(COc1ccc(C(=O)/C=C/c2cccc(F)c2)cc1)N[C@H]1CCOC1=O	–
> 64 µM	> 64 µM	18.8 µM	15.6 µM	O=C(COc1ccc(C(=O)/C=C/c2ccc(F)cc2)cc1)N[C@H]1CCOC1=O	–
> 64 µM	> 64 µM	> 64 µM	> 64 µM	O=C(CNc1ccccc1F)N[C@H]1CCOC1=O	–
> 64 µM	> 64 µM	19.8 µM	21.9 µM	O=C(COc1ccc(C(=O)/C=C/c2ccc(F)c(F)c2)cc1)N[C@H]1CCOC1=O	–
> 64 µM	> 64 µM	> 64 µM	> 64 µM	CC(C)c1ccc(NCC(=O)N[C@H]2CCOC2=O)cc1	–
> 100 µM	> 64 µM	31 µM	32.5 µM	O=C1OCC[C@@H]1NC(=S)SCCOc1ccc([N+](=O)[O-])cc1	–
47 µM	> 64 µM	33.4 µM	24 µM	O=C1OCC[C@@H]1NC(=S)SCCOc1ccccc1[N+](=O)[O-]	–
> 64 µM	> 64 µM	28.2 µM	24.1 µM	CCOc1ccccc1OCCSC(=S)N[C@H]1CCOC1=O	–
> 64 µM	> 64 µM	32.6 µM	46.9 µM	CC(=O)c1ccc(OCCSC(=S)N[C@H]2CCOC2=O)cc1	–
